Measured values of several laboratories.
Compare with care: the assays were run in different laboratories.
Action: inhibitor
MAPK14: Mitogen-activated protein kinase 14 (MAPK14, Homo sapiens, UniProt Q16539)

Compound | target | test | test system | conditions | inhibition [%]
CC/C(=N\NC(=O)NCc1cccc(O)c1)c1ccc(O)c(C)c1O | MAPK14 | enzyme activity |  | 0.1 µM | -2.8
CCCCNc1ncc2c(-c3ccc(F)cc3)nn(C[C@H]3CC[C@H](N)CC3)c2n1 | MAPK14 | target engagement in cells, chemoproteomics |  | 20 mM | 60.6
CCN(CC)CCNC(=O)c1c(C)[nH]c(/C=C2\C(=O)Nc3ccc(F)cc32)c1C | MAPK14 | enzyme activity |  | 10 µM | -1
O=C(CSc1nc2nccnc2c(=O)n1CCc1ccccc1)Nc1nccs1 | MAPK14 | enzyme activity |  | 10 µM | 3
Cc1ccc(Nc2nccc(N(C)c3ccc4c(C)n(C)nc4c3)n2)cc1S(N)(=O)=O | Mitogen-activated protein kinase 14 (MAPK14, Homo sapiens, UniProt Q16539, T106M) | enzyme activity |  | 10 µM | 13
COc1cccc2c(NCc3ccccc3)nc(-n3c(N)nc4ccccc43)nc12 | MAPK14 | target engagement in cells, chemoproteomics |  | 20 mM | 16.5
COc1cc2ncnc(Nc3ccc(Oc4ccccc4)c(C)c3C)c2cc1OC | MAPK14 | enzyme activity |  | 1 µM | -3
CNc1cc(Oc2cc(C(=O)Nc3cc(N4CCN(C)CC4)cc(C(F)(F)F)c3)ccc2C)ncn1 | MAPK14 | target engagement in cells, chemoproteomics | Huh-7 | 1 µM | -29
CN(c1ncccc1CNc1nc(Nc2ccc3c(c2)CC(=O)N3)ncc1C(F)(F)F)S(C)(=O)=O | MAPK14 | enzyme activity |  | 1 µM | 0
CN(C)C1CCN(CC#Cc2nn(C3CCCC3)c3nc(NCc4ccccc4)ncc23)C1 (stereo not drawn) | MAPK14 | enzyme activity, FRET |  | 1 µM | 3
CNC(=O)c1cc(Oc2ccc(NC(=O)Nc3ccc(Cl)c(C(F)(F)F)c3)cc2)ccn1 | MAPK14 | enzyme activity |  | 0.3 µM | -9
CS(=O)(=O)Nc1cccc(-c2csc(NC(=O)CSc3nc4nccnc4c(=O)n3CCc3ccccc3)n2)c1 | MAPK14 | enzyme activity |  | 10 µM | -1
CCCS(=O)(=O)Nc1ccc(F)c(C(=O)c2c[nH]c3ncc(-c4ccc(Cl)cc4)cc23)c1F | MAPK14 | enzyme activity |  | 1 µM | < 10
CN1CC(Oc2cnc(C#N)cc2-c2ccn3nc(NC(=O)C4CC4)cc3c2)C1 | MAPK14 | enzyme activity |  | 1 µM | -19
COc1cc2ncnc(Nc3ccc(Oc4ccccc4)cc3C)c2cc1OC | MAPK14 | enzyme activity |  | 1 µM | 3
